Laboratory results published in publication PMC10009879 (RSC Advances, 2023).
Values after ≈ are worked out from the molar mass of the structure shown. Blank lines part the entries; values can stand above or below the compound they belong to.

How the values were obtained:
[1] = system: α-glucosidase; settings: cited from earlier work
[2] = system: α-glucosidase; assay: Screening of α-glucosidase inhibitory activity; assay type: biochemical, Saccharomyces cerevisiae; settings: times better than acarbose
[3] = system: α-glucosidase; assay: α-Glucosidase inhibition type and inhibition constants by Lineweaver–Burk plots; assay type: biochemical, Saccharomyces cerevisiae
Method in brief: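 Yeast (Saccharomyces cerevisiae) α-glucosidase with 4-nitrophenyl […]-D-glucopyranoside (pNPG) as substrate. The test compound was run at 0, 1.98, 3.97 and 7.93 μM, each in three replicates. Inhibition type was assigned from Lineweaver–Burk plots using a modified published method. Ki (free enzyme) and K′i (enzyme–substrate complex) were derived from the same data.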

[4] = biological target: α-glucosidase; settings: previous study; ref Zhang et al., 23; cited from earlier work
[5] = system: mice fed a high fat and high sucrose diet; settings: cited from earlier work
[6] = biological target: yeast α-glucosidase; settings: in vitro; cited from earlier work
[7] = system: STZ-induced diabetic rats; settings: cited from earlier work

Structure (SMILES): O=c1c(O)c(-c2ccc(O)cc2)oc2cc(O)cc(O)c12 [Compound 3, kaempferol]
α-glucosidase inhibition [1]: ~95.1%

α-glucosidase inhibition relative to the standard drug acarbose [2]: thirty-seven times better
type of α-glucosidase inhibition ([3]; Lineweaver–Burk plots, 0, 1.98, 3.97, 7.93 μM): mixed mode inhibitor
Ki ([3]; read-out: inhibition constant binding with the free enzyme (Ki), secondary plot): 5.58 ± 0.35 µM
inhibition constant binding with the enzyme–substrate complex (K′i) ([3]; secondary plot): 10.33 ± 0.85 µM
Structure (SMILES): O=c1c(O)c(-c2ccc(O)c(O)c2)oc2c(Br)c(O)cc(O)c12 [Compound 5a, 8-Bromoquercetin]

Structure (SMILES): C[C@@H]1O[C@@H](Oc2c(-c3ccc(O)c(O)c3)oc3cc(O)cc(O)c3c2=O)[C@H](O)[C@H](O)[C@H]1O [Compound 6, quercitrin]
IC50 α-glucosidase inhibition [4]: 215 ± 4 µg/mL (≈ 480 µM)

Structure (SMILES): O=c1c(O)c(-c2cc(O)c(O)c(O)c2)oc2cc(O)cc(O)c12 [myricetin]
effect on fasting blood glucose level [5]: cut down the fasting blood glucose level
IC50 yeast α-glucosidase [6]: 5 µg/mL (≈ 15.7 µM)
effect on fasting blood glucose level [7]: cut down the fasting blood glucose level
